Rows were chosen to be rich in hits. Some 2% of all compounds tested hit in one or more screens of this group.
MLLE-PAM2 inh: inhibitors of PABP1 MLLE–PAM2 peptide binding, primary screen, biochemical, fluorescence polarization, FITC-PAM2, GST-MLLE | Polyadenylate-binding protein 1 (Homo sapiens), P11940 | inhibition, % at 20 µM | 360,000 compounds, 0.36% hits | AID 588489, 2011; in the data active = inhibition above about 35%, passing the limit was not always enough;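 note: plate controls were DMSO wells with GST-MLLE for no effect and wells lacking GST-MLLE protein for full effect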
DNA FID counter-1: compounds displacing fluorescent DNA intercalator, primary screen, artefact control for HCV NS3 helicase inhibitor project, biochemical, FID fluorescence; DNA fluorescent intercalator displacement; AID 1845, 2009; 290,000 compounds, 0.17% hits; inhibition, % at 7.9 µM; in the data active = inhibition above about 37%;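 note: 0% = vehicle and 100% = reference compound; higher means more ethidium bromide displaced from hairpin DNA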
HCV NS3 hel inh: inhibitors of HCV NS3 helicase, primary screen, biochemical, Cy5 molecular beacon fluorescence; Hepatitis C virus NS3 helicase; NS3 helicase DNA unwinding; inhibition, % at 10.9 µM; 290,000 compounds, 0.56% hits; AID 1800, 2009;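 active = inhibition above the mean of all tested compounds plus 3 SD, set per campaign, cut at about 35% in these data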;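 note: 0% = DMSO wells and 100% = thioflavine S control wells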
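assay system = NS3 helicase fragment of HCV | buffer or medium = MOPS pH 6.5, MgCl2, DTT, Tween20, BSA | timing = 60 min unwinding reaction at 25 °C after ATP addition | signal = Cy5 beacon fluorescence read at start and 1 h | read-out basis = % inhibition of unwinding | control set = low DMSO, high thioflavine S at 110 µM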
core dimer inh: inhibitors of HCV core protein dimerization, primary screen, biochemical, TR-FRET, high-throughput. TR-FRET GST/Flag-core106 dimerization, 1536-well. inhibition, % at 5 µM. 300,000 compounds, 0.33% hits. AID 1899, 2009;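 active = inhibition above the mean of all tested compounds plus 3 SD, set per screening campaign, cut at about 45% in these data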
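Assay system: Tagged HCV core106 pair (GST and Flag) | Buffer or medium: KF-containing HEPES buffer, pH 7.45, DTT, CHAPS, BSA | Also added: Eu donor and XL665 acceptor anti-tag antibodies | Dosing: One concentration, 5 µM, in 0.5% DMSO | Timing: 4 h at 22.5 °C | Technique: TR-FRET 671 and 617 nm emission | Repeats: Singlicate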
PABP FP inh: PABP poly(A) RNA binding inhibitors, primary screen, biochemical, fluorescence polarization, uHTS; 290,000 compounds, 1% hits; AID 2014, 2009; Polyadenylate-binding protein 1 (Homo sapiens), P11940; inhibition, % at 35 µM;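 note: calls also rest on retests at 20 µM and on dose response follow-up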
eIF4H inh: human eIF4H binding inhibitors, primary screen, translation initiation inhibitor project, biochemical, uHTS, fluorescence polarization; Eukaryotic translation initiation factor 4H (Homo sapiens), Q15056; eIF4H fluorescence polarization binding assay; inhibition, % at 35 µM; 290,000 compounds, 0.94% hits; AID 2012, 2009;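 note: calls also rest on retests at 20 µM and on dose response follow-up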
NS3 helicase cf: HCV NS3 helicase inhibitors, retest, confirmation, biochemical, Cy5 molecular beacon fluorescence, triplicate; AID 1943, 2009; NS3 helicase DNA unwinding; inhibition, % at 10.9 µM; 1,600 compounds, 31% hits; shares compounds with HCV NS3 hel inh;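 active = inhibition above the mean of all tested compounds plus 3 SD, cutoff set per campaign, cut at about 36% in these data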
DNA FID counter-2: compounds displacing fluorescent DNA intercalator, artefact control for HCV NS3 helicase inhibitor project, biochemical, FID fluorescence, triplicate; shares compounds with HCV NS3 hel inh; DNA fluorescent intercalator displacement; inhibition, % at 7.9 µM; 1,600 compounds, 4% hits; AID 1945, 2009; in the data active = inhibition above about 37%;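 note: 0% = vehicle and 100% = reference compound; higher means more displacement of ethidium bromide from the DNA hairpin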
FID counter DR: compounds displacing fluorescent intercalator from DNA, dose response, counter-screen for HCV NS3 helicase inhibitor project, biochemical, fluorescence | 120 tested, under 10 active | IC50, µM | fluorescent intercalator displacement from DNA | shares compounds with HCV NS3 hel inh | AID 2172, 2009
* hit, by the source's call; u = inconclusive; x = not tested or not shown. Unless noted, the rule behind the calls is not given here.

SMILES	MLLE-PAM2 inh	DNA FID counter-1	HCV NS3 hel inh	core dimer inh	PABP FP inh	eIF4H inh	NS3 helicase cf	DNA FID counter-2	others
O=C1C=CC(=O)N1c1ccc2ccccc2c1	35	x	x	x	x	x	x	x
Cc1sc2c(c1C)C(O)=C(C(=O)Nc1ccccc1)S(=O)(=O)N2C	2	-18	44*	-2	13	4	60*	-4
CCc1ccc(C(O)c2ncc(-c3ccc(Cl)cc3)[nH]2)cc1 (stereo unspecified)	9	x	x	x	x	x	x	x
COC(=O)c1ccc(N2NC(=O)/C(=C/c3ccc(OC)c(OC)c3)C2=O)cc1	29	-15	40*	7	-2	-4	-16	-7
O=c1ccc(N=Nc2ccccc2)ccc1O	-8	-11	51*	-14	9	25	48*	-2	FID counter DR=>79
O=C(Nc1nc(-c2ccco2)c(-c2ccco2)s1)c1c(F)cccc1Cl	-53	x	x	x	x	x	x	x
COc1ccccc1OCCCOc1cccc(/C=C2\SC(=O)NC2=O)c1	-6	-37	44*	12	1	-6	68*	-9	FID counter DR=>79
CC1CCCC(N2CCN(C(=O)c3ccc([N+](=O)[O-])cc3)CC2)C1 (stereo unspecified)	3	5	-8	x	8	6	x	x
O=C(NC1CCCC1)c1ccc2nc(-c3ccco3)c(-c3ccco3)nc2c1	34	-17	37*	24	60*	102*	115*	15	FID counter DR=>79
COc1ccc(N(CC(=O)NC2CCS(=O)(=O)C2)S(=O)(=O)c2cc(C)ccc2C)cc1 (stereo unspecified)	8	x	x	x	x	x	x	x
C=CCN1C(=O)C2(NNc3ccccc3O2)c2ccccc21 (stereo unspecified)	-94	-4	-4	-10	125*	101*	x	x
O=Cc1ccc(-c2cccc(C(=O)O)c2)o1	15	0	0	-2	0	24	x	x
CCCc1cc(=O)oc2cc(C)c(CN3CCCC3)c(O)c12	-37	-18	40*	53*	99*	80*	41*	-22
CN(C(=O)COC(=O)c1ccc(=O)n(Cc2ccccc2)n1)C1CCCCC1	1	x	x	x	x	x	x	x
O=C(Cc1ccc(S(=O)(=O)N2CCOCC2)s1)Nc1ccc(N2CCOCC2)cc1	-5	12	1	9	3	2	x	x
CC1OC(Oc2c(-c3cc(O)c(O)c(O)c3)oc3cc(O)cc(O)c3c2=O)C(O)C(O)C1O (stereo unspecified)	-18	0	3	x	23	37	x	x
O=C(Nc1nnc(-c2ccc3c(c2)CCCC3)o1)c1ccccc1Cl	6	-12	49*	10	-2	29	-9	-27
S=c1nc[nH]c2c1cnn2Cc1ccccc1	25	-6	41*	x	-11	-12	2	-4
O=C1NN(c2ccc(Br)cc2)C(=O)/C1=C\c1ccc(O)cc1O	-45	2	39*	3	19	2	58*	17
CN1CC=C2C(C#N)=C(N)C(C#N)(C#N)[C@H](c3cccc(Cl)c3)C2C1 (stereo partly specified)	87	3	2	-4	u	u	x	x
CCc1ccc(NC(=O)COC(=O)/C=C/c2ccco2)cc1	4	x	x	x	x	x	x	x
COc1ccccc1NC(=O)c1sc2nc(-c3ccco3)ccc2c1N	-32	-12	49*	29	40	49	1	17
Cc1ccc(C(=O)N/C(=C/c2ccco2)C(=O)N2CCC(C)CC2)cc1	-14	-35	47*	3	5	55	-19	-32
CCCCNC(=O)c1nc(-c2ccncc2)oc1-c1ccccc1	-16	x	x	x	x	x	x	x
COc1ccc(OC)c(NC(=O)CSc2ccc(-c3ccco3)nn2)c1	8	-37	45*	43	x	x	-20	-13
SMILES	MLLE-PAM2 inh	DNA FID counter-1	HCV NS3 hel inh	core dimer inh	PABP FP inh	eIF4H inh	NS3 helicase cf	DNA FID counter-2	others
Cc1cccc(N2C(=O)C(O)=C(C(=O)c3cccs3)C2c2cccc(Oc3ccccc3)c2)n1 (stereo unspecified)	9	-34	80*	32	0	13	114*	18	FID counter DR=>79
COCCCN(C(=O)CSc1nc2ccccc2c(=O)n1C)c1c(N)n(Cc2ccccc2)c(=O)[nH]c1=O	15	x	x	x	x	x	x	x
COc1ccc(C)cc1NCc1cc(=O)oc2cc(-c3ccccc3)c(O)cc12	-2	-4	49*	13	6	0	0	10
Cc1sc(NC(=O)CSc2nnc(-c3ccccc3)o2)c(C#N)c1C	-12	-14	38*	11	5	2	-2	-22
O=C(Cn1nc(-c2cccc(Cl)c2)ccc1=O)NCC1COCCO1 (stereo unspecified)	-14	x	x	-5	x	x	x	x
Cc1ccc(N2C(=O)CC(N(O)C3CC(=O)N(c4ccc(C)cc4)C3=O)C2=O)cc1 (stereo unspecified)	22	-30	38*	0	-5	-9	-14	-12
CC(=C\c1ccccc1)/C=C1/SC(=S)N(CCCC(=O)O)C1=O	14	-33	59*	x	7	6	61*	-10
COc1ccc(-c2nc3c(c(SCC(=O)Nc4cccc(O)c4)n2)Cc2c(CO)cnc(C)c2O3)cc1	-16	-42	70*	71*	2	86	2	-4
C[n+]1ccccc1/C=C1\Sc2ccccc2N1CCO	-127	-4	-3	-8	x	x	x	x
Cc1ccsc1C(=O)N1CCC1(C)C(=O)NS(=O)(=O)c1ccc(Br)cc1 (stereo unspecified)	-5	x	x	x	x	x	x	x
Cc1ccc([C@H]2C[C@@H](n3cc(COC(=O)c4ccccc4)nn3)[C@H](O)CN2C(=O)C2CCCCC2)cc1	4	x	x	x	x	x	x	x
Cc1cccc(OCC(=O)Nc2nnc(-c3ccco3)s2)c1	10	-6	41*	4	19	33	-17	2
CC1=Nc2ccccc2/C1=C/c1c(N)n2c(S(=O)(=O)CC(C)C)nsc2nc1=O	-17	-30	36*	x	2	10	54*	-15
O=C(Nc1c(-c2ccc(Cl)cc2)[nH][nH]c1=O)c1ccccn1	-6	x	x	x	x	x	x	x
Cc1cc(C)n2nc(SCc3cc(=O)oc4cc(C)c(C)cc34)nc2n1	x	-5	6	3	-1	6	x	x

Screening results deposited in PubChem by several laboratories.
